Source: PubChem BioAssay (several laboratories)
MEKK3 PB1 HTS = raises or lowers MEK5 binding to the human MEKK3 PB1 domain; AID 1529; bead-based flow cytometry, Alexa488-MEK5 binding to MEKK3; actives lie on both sides; 0 = blocked by unlabeled MEK5, 100 = vehicle; binding response (% of control), % at 10 µM; 290,000 compounds, 1.4% hits;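 active = binding response more than 3 SD above or below the average of its plate-row segment, actives on both sides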;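 also: Alexa488 bead fluorescence after subtracting the streptavidin-only scavenger bead signal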
UBC13 inh = human UBC13 polyubiquitination inhibition. P61088. UBC13 polyubiquitin chain formation, TR-FRET. inhibition, % at 20 µM. 330,000 compounds, 0.47% hits; in the data active = inhibition above about 45%, passing the limit was not always enough
Target sequence (P61088 whole entry, looked up): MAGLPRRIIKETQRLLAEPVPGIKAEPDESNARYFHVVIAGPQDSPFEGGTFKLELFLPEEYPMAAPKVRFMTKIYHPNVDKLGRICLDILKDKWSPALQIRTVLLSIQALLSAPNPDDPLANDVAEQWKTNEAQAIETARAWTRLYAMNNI
MEKK2mut PB1 HTS = signal of MEK5 binding to mutant human MEKK2 PB1 domain. 290,000 compounds, 0.35% hits. percent response, % at 10 µM. bead flow cytometry, Alexa488-MEK5 binding to MEKK2 mutant; in the data active = percent response above about 24%, passing the limit was not always enough
MEKK2 WT-MEK5 = raises or lowers MEK5 binding to wildtype human MEKK2 PB1 domain | 290,000 compounds, 1.1% hits | AID 1531 | Q9Y2U5 | bead flow cytometry, Alexa488-MEK5 binding to MEKK2 WT; actives lie on both sides | binding response (% of control), % at 10 µM; in the data active = binding response below about 67% or above about 130%
DSG3 Ab inh = human desmoglein-3 autoantibody binding inhibition; DSG3-coupled beads, scFv-anti-DSG3-GFP binding, flow cytometry; hits give low values; binding (percent of control), % at 10 µM; 310,000 compounds, 0.48% hits; AID 588358;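 active = binding more than 3 SD below its plate's average and above zero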;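 also: hits lower antibody fragment binding to DSG3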
Apaf-1 inh = blocks human Apaf-1 apoptosome activity; O14727; reconstituted apoptosome caspase-3 activity, DEVD-Rh110 fluorescence; inhibition, % at 20 µM; 330,000 compounds, 0.71% hits; AID 489030; active = inhibition of at least 40% at 20 µM;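 also: plate controls were DMSO wells for no effect and DEVD-CHO caspase inhibitor wells for full effect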
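Material: reconstituted apoptosome with Apaf-1, cytochrome c, caspase-9, procaspase-3, dATP / Buffer or medium: pH 7.5 Hepes buffer with CHAPS, BSA, DTT / Also added: cytochrome c with DEVD-Rh110 / Schedule: compound with Apaf-1, dATP, procaspase-3 30 min, then 50 min reaction, room temperature / Technique: rhodamine 110 fluorescence at Ex 480/Em 540 nm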
Casp3 UBC13 ctr = caspase-3 inhibition (UBC13 counter-screen). shares compounds with UBC13 inh. Recombinant caspase-3, Caspase-Glo 3/7 luminescence, 60 min. inhibition, % at 20 µM. 1,400 compounds, 4% hits. AID 488856;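 active = mean inhibition across replicates above about 26%, limit read from the data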;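 also: plate controls were DMSO with caspase-3 for no effect and DMSO wells lacking enzyme for full effect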
Target sequence (P42574 whole entry, looked up): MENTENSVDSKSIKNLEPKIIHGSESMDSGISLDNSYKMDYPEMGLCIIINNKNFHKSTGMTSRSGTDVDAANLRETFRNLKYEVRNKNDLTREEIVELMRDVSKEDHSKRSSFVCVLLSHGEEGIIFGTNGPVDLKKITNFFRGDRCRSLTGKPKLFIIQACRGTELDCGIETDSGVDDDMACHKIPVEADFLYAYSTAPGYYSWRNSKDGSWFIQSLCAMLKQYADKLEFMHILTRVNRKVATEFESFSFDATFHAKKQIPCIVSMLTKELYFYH
UBC13 conf = confirmation of human UBC13 polyubiquitin inhibitors; inhibition, % at 10 µM; shares compounds with UBC13 inh; UBC13 polyubiquitination, TR-FRET, biochemical; 1,400 compounds, 68% hits; in the data active = inhibition above about 45%
Active calls of the source: *. Sampled rows, rich in hits. Any-hit rate of the full collection: about 3.2%.

`CCOC(=O)CSc1nc2ccccc2c(=O)n1NC(=O)c1ccccc1` gave MEKK3 PB1 HTS 99, UBC13 inh 48*, MEKK2mut PB1 HTS -3, MEKK2 WT-MEK5 98, DSG3 Ab inh 105, Apaf-1 inh 0, Casp3 UBC13 ctr 6 and UBC13 conf 39.
For O=C(CSc1ccccc1C(=O)NCCCN1CCCC1=O)NCc1ccco1 the results were MEKK3 PB1 HTS 97, UBC13 inh 50*, MEKK2mut PB1 HTS 0, MEKK2 WT-MEK5 96, DSG3 Ab inh 102, Apaf-1 inh -8, Casp3 UBC13 ctr 0 and UBC13 conf 4.
`CC(=O)c1ccc(NS(=O)(=O)c2cccc3cccnc23)cc1` gave DSG3 Ab inh 99.
Screening O[C@@H](c1cc(C(F)(F)F)nc2c(C(F)(F)F)cccc12)[C@H]1CCCCN1 returned UBC13 inh 64*, DSG3 Ab inh 105, Apaf-1 inh 52*, Casp3 UBC13 ctr -2 and UBC13 conf 45.
Screening Nc1ccc(C(=O)OCC(=O)N2c3ccccc3Sc3ccccc32)cc1[N+](=O)[O-] returned MEKK3 PB1 HTS 104, MEKK2mut PB1 HTS -1, MEKK2 WT-MEK5 101 and DSG3 Ab inh 94.
`CN1CCN(C(=O)C[C@H]2C[C@H]3c4cc(NC(=O)NC5CCCCC5)ccc4O[C@H]3[C@@H](CO)O2)CC1` gave DSG3 Ab inh 101.
CCCCn1c(N)c(N(CCOC)C(=O)c2c(CC)noc2C)c(=O)[nH]c1=O was read as UBC13 inh -10, DSG3 Ab inh 112 and Apaf-1 inh -10.
Screening CCOCCCNC(=S)N1CCN(c2nc(-c3ccccc3)cs2)CC1 returned MEKK3 PB1 HTS 101, UBC13 inh 8, MEKK2mut PB1 HTS 6, MEKK2 WT-MEK5 106, DSG3 Ab inh 120 and Apaf-1 inh 8.
Cn1nc(C(=O)OCC(=O)NCc2ccc(Cl)cc2Cl)c2ccccc2c1=O was read as DSG3 Ab inh 109.
`O=S1(=O)CC(O)C(N=Nc2c(O)n(Cc3ccccc3)c3ccccc23)C1` (stereo unspecified) gave MEKK3 PB1 HTS 108, UBC13 inh 56*, MEKK2mut PB1 HTS 19, MEKK2 WT-MEK5 103, DSG3 Ab inh 80, Apaf-1 inh -10, Casp3 UBC13 ctr 3 and UBC13 conf 44.
`CCC(C(=O)NC1CCCC1)N(Cc1ccc2c(c1)OCO2)C(=O)c1snc(C(N)=O)c1N` (stereo unspecified) gave MEKK3 PB1 HTS 88, UBC13 inh 26, MEKK2mut PB1 HTS -1, MEKK2 WT-MEK5 98, DSG3 Ab inh 103 and Apaf-1 inh 2.
CCOc1ccc(NC(=O)C(C)C(Cc2ccc(C)cc2)C(=O)O)cc1 (stereo unspecified) was read as MEKK3 PB1 HTS 99, UBC13 inh -2, MEKK2mut PB1 HTS 2, MEKK2 WT-MEK5 104, DSG3 Ab inh 98 and Apaf-1 inh -2.
COc1ccc(N2CCN(C(=O)COC(=O)Cc3c(F)cccc3Cl)CC2)cc1 was read as UBC13 inh 0, DSG3 Ab inh 95 and Apaf-1 inh 3.
CCn1cc(C(=O)NCc2ccc(Cl)cc2)c(=O)c2cc(S(=O)(=O)N(C)C)ccc21 was read as MEKK3 PB1 HTS 101, UBC13 inh 5, MEKK2mut PB1 HTS -5, MEKK2 WT-MEK5 96, DSG3 Ab inh 109 and Apaf-1 inh 10.
`Cc1ccc(C)c(N2CCN(CCCNC(=O)CCC(=O)N3CCOc4ccc(Cl)cc43)CC2)c1` gave MEKK3 PB1 HTS 107, UBC13 inh 60*, MEKK2mut PB1 HTS 16, MEKK2 WT-MEK5 150*, Apaf-1 inh 25, Casp3 UBC13 ctr -2 and UBC13 conf 80*.
For Cc1cc(C)c2sc(N(CCCN(C)C)C(=O)c3ccc(S(=O)(=O)N4CCc5ccccc5C4)cc3)nc2c1 the results were UBC13 inh 87*, DSG3 Ab inh 118, Apaf-1 inh 23, Casp3 UBC13 ctr -5 and UBC13 conf 112*.
